Shown are actives, neighbours in structure and some others; about 2.9% of the full set was active somewhere.
C2C12 statin: suppression of simvastatin myotoxicity; C2C12 myotubes + simvastatin, ATP luminescence, 48 h; scaled: DMSO 0, geranylgeraniol control 100; rescue of ATP level, % at 7.49 µM; 330,000 compounds, 0.78% hits;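 active = mean ATP rescue above about 67%, or every replicate alone reaching that limit, limit read from the data, passing the limit was not always enough; inconclusive = no clear call, values can overlap the other calls; inactive = mean under the limit and some replicate under it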;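 also: myotubes were challenged with 10 µM simvastatin during compound exposure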
PGC1a acetyl inh: lowers PGC1a acetylation signal in U2OS cells; AlphaScreen anti-acetyl-lysine; with virally co-expressed GCN5 acetyltransferase; inhibition, % at 15.6 µM; 350,000 compounds, 0.17% hits; AID 651687;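 active = every replicate shows inhibition of at least 40%; inconclusive = mean inhibition at least 40% but some replicate below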
SIRT5 inh: sirtuin-5 (human) deacylase inhibition. AID 652115. Purified SirT5, succinyl-peptide AMC, trypsin-coupled fluorescence. 330,000 compounds, 1.1% hits. inhibition, % at 15 µM. Q9NXA8; in the data active = inhibition above about 15%; inconclusive = no clear call, values can overlap the other calls
Target sequence (Q9NXA8 whole entry, looked up): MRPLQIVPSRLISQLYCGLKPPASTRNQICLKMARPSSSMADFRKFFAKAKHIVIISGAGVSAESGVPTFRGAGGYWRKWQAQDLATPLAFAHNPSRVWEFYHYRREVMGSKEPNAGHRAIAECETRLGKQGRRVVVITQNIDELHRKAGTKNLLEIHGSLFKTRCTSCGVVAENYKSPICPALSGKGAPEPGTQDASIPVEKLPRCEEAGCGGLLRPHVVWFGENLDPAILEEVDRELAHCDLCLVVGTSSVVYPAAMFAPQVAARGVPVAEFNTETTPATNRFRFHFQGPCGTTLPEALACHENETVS
DENV2 CPE: inhibitors of DENV2 cytopathic effect; DENV2-infected cells, cytopathic effect rescue, plate reader; CPE inhibition, % at 9.99 µM; 350,000 compounds, 1.7% hits; in the data active = CPE inhibition above about 20%, passing the limit was not always enough; inconclusive = no clear call, values can overlap the other calls; tested in BHK-21 cells
S100A4 MyoIIA: S100A4-myosin IIA interaction inhibition | P26447 | S100A4/TAMRA-MyoIIA peptide fluorescence polarization | inhibition, % at 10.7 µM | 360,000 compounds, 0.14% hits | AID 652163;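 active = mean inhibition of at least 70% across replicates, with every replicate also reaching that level; inconclusive = mean inhibition reaches 70% but some replicates fall short; inactive = mean inhibition below 70%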
Target sequence (P26447 whole entry, looked up): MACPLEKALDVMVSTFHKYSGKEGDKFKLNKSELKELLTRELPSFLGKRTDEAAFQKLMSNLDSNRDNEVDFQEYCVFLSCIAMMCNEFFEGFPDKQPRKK
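Material: S100A4 monomer protein | Medium: HEPES pH 7.2 with CaCl2, KCl, NaCl, DTT, Triton | Reagent: Labelled myosin peptide probe, 5 nM | Doses: One dose per compound | Times: 5 min incubation before reading | Benchmarks: Neutral control DMSO, positive control TFP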
A number is an active result; ! = not confirmed by another sample.

What do the screens show for `O=C(O)c1ccc(N=Nc2c(O)[nH]c3ccccc23)cc1`?
PGC1a acetyl inh: 48.9; SIRT5 inh: inactive; DENV2 CPE: inactive; S100A4 MyoIIA: inactive

Results for O=C(NC1CCCC1)N1CCCCN2[C@@H](CO)[C@@H](c3ccc(-c4ccccc4)cc3)[C@@H]2C1 ?
PGC1a acetyl inh: inactive; SIRT5 inh: inactive; DENV2 CPE: inactive; S100A4 MyoIIA: inactive

How did COc1ccc2c3c(n(C)c2c1)[C@H](CO)N(S(C)(=O)=O)CC31CCN(Cc2nccs2)CC1 do in these assays?
PGC1a acetyl inh: inactive; SIRT5 inh: inactive; DENV2 CPE: 24; S100A4 MyoIIA: inactive

How did CSc1ccc(C(C(C(=O)c2cccs2)N2CCOCC2)N2CCOCC2)cc1 (centres undefined) do in these assays?
C2C12 statin: 77.4; PGC1a acetyl inh: inactive

How did C[C@@H]1CN([C@@H](C)CO)C(=O)c2cccc(NC(=O)c3ccc(-c4nccs4)cc3)c2O[C@H]1CN(C)Cc1ccc(C(=O)O)cc1 do in these assays?
PGC1a acetyl inh: inactive; SIRT5 inh: inactive; DENV2 CPE: inactive; S100A4 MyoIIA: inactive

Results for CC(=O)N1[C@H](CN(C)C(=O)c2ccccc2F)[C@@H](c2ccccc2)[C@@H]1CO ?
C2C12 statin: inactive; PGC1a acetyl inh: inactive; SIRT5 inh: inactive; DENV2 CPE: 61.2; S100A4 MyoIIA: inactive

How did CCC(=O)N1CC2(C1)[C@H](c1ccccc1)[C@H](CO)N2S(=O)(=O)Cc1ccccc1 do in these assays?
PGC1a acetyl inh: inactive; SIRT5 inh: inactive; DENV2 CPE: inactive; S100A4 MyoIIA: inactive

Results for Cc1ccc(-c2csc3nc(CN(C)Cc4ccccc4)[nH]c(=O)c23)cc1 ?
C2C12 statin: inactive; PGC1a acetyl inh: inactive; SIRT5 inh: inactive; S100A4 MyoIIA: inactive

What do the screens show for `C[C@H]1CN([C@@H](C)CO)C(=O)c2cc(NS(=O)(=O)c3ccccc3)ccc2O[C@@H]1CN(C)S(=O)(=O)c1cn(C)cn1`?
C2C12 statin: inactive; PGC1a acetyl inh: inactive; SIRT5 inh: inactive; DENV2 CPE: inactive; S100A4 MyoIIA: inactive

What do the screens show for `COCC(=O)N1CC2(C1)[C@@H](c1ccccc1)[C@@H](CO)N2CCC(F)(F)F`?
PGC1a acetyl inh: inactive; SIRT5 inh: inactive; DENV2 CPE: inactive; S100A4 MyoIIA: inactive

How did Nc1ccc(C(=O)O)c(O)c1 do in these assays?
C2C12 statin: inactive; SIRT5 inh: 15!; DENV2 CPE: inactive; S100A4 MyoIIA: inactive

What do the screens show for `C[C@H](CO)N1C[C@H](C)[C@@H](CN(C)C(=O)Nc2ccc(C(F)(F)F)cc2)OCCCC[C@H](C)Oc2ccc(NS(=O)(=O)c3ccc(F)cc3)cc2C1=O`?
PGC1a acetyl inh: inactive; SIRT5 inh: inactive; DENV2 CPE: 94.5; S100A4 MyoIIA: inactive

How did CCCCN(C(=O)c1ccc2c(c1)NC(=O)CS2)c1ccccc1 do in these assays?
C2C12 statin: inactive; PGC1a acetyl inh: inactive; SIRT5 inh: inactive; DENV2 CPE: 94; S100A4 MyoIIA: inactive

What do the screens show for `O=C(C1CCOCC1)N1CC2(C1)[C@@H](c1ccccc1)[C@@H](CO)N2CCC(F)(F)F`?
PGC1a acetyl inh: inactive; SIRT5 inh: 26; DENV2 CPE: inactive; S100A4 MyoIIA: inactive

Results for CO[C@H]1CC[C@@H]2CCN(C)C(=O)CCCN(C)C(=O)c3cccc(C#N)c3OC[C@@H]1O2 ?
C2C12 statin: inactive; SIRT5 inh: inactive; DENV2 CPE: inactive; S100A4 MyoIIA: inactive

Results for CCN(C[C@H]1[C@@H](c2ccc(-c3ccccc3)cc2)[C@@H](CO)N1C(C)=O)C(C)=O ?
SIRT5 inh: inactive; DENV2 CPE: inactive; S100A4 MyoIIA: inactive

Results for COCCn1c(-c2ccccc2F)n[nH]c1=S ?
C2C12 statin: 137; PGC1a acetyl inh: inactive

How did O=C(CCc1ccccc1)Nc1cccc([N+](=O)[O-])c1 do in these assays?
C2C12 statin: inactive; SIRT5 inh: inactive; DENV2 CPE: inactive; S100A4 MyoIIA: inactive

Results for COc1ccc(NC(=O)N[C@@H]2CC[C@@H](CCNS(=O)(=O)c3cccc(Cl)c3)O[C@@H]2CO)cc1 ?
C2C12 statin: inactive; PGC1a acetyl inh: inactive; SIRT5 inh: inactive; DENV2 CPE: 114; S100A4 MyoIIA: inactive

Results for COc1ccccc1CNC(=O)C[C@@H]1C[C@H]2c3cc(NC(=O)Nc4ccccc4F)ccc3O[C@H]2[C@H](CO)O1 ?
C2C12 statin: inactive; PGC1a acetyl inh: inactive; SIRT5 inh: inactive; DENV2 CPE: inactive; S100A4 MyoIIA: inactive

What do the screens show for `C/C(=N\OC(=O)NC(C)C)c1sc(-c2ccc(Cl)cc2)nc1C`?
C2C12 statin: 71.2; PGC1a acetyl inh: inactive

Results for Cc1ccc(S(=O)(=O)N(C)C[C@H]2Oc3ccc(NC(=O)NC4CCCCC4)cc3C(=O)N([C@H](C)CO)C[C@H]2C)cc1 ?
C2C12 statin: inactive; PGC1a acetyl inh: inactive; SIRT5 inh: inactive; DENV2 CPE: inactive; S100A4 MyoIIA: inactive

How did CCC(=O)N[C@H]1CC[C@@H](CCn2cc(-c3cccc(OC)c3)nn2)O[C@@H]1CO do in these assays?
C2C12 statin: inactive; PGC1a acetyl inh: inactive; SIRT5 inh: inactive; DENV2 CPE: inactive; S100A4 MyoIIA: inactive

Results for CC(=O)NCCC(=O)Nc1cc(S(=O)(=O)N2CCCCC2)ccc1N1CCN(C)CC1 ?
C2C12 statin: inactive; PGC1a acetyl inh: inactive; SIRT5 inh: inactive; DENV2 CPE: 31; S100A4 MyoIIA: inactive

How did CN(C)C(=O)[C@@H]1[C@@H](CO)[C@@H]2Cn3c(ccc(C4=CCCC4)c3=O)[C@H]1N2S(=O)(=O)c1cn(C)cn1 do in these assays?
C2C12 statin: inactive; SIRT5 inh: inactive; DENV2 CPE: 22; S100A4 MyoIIA: inactive

How did C[C@@H]1CN([C@@H](C)CO)C(=O)c2cc(C#CC3CCCCC3)cnc2O[C@@H]1CN(C)S(=O)(=O)c1cccc(F)c1 do in these assays?
C2C12 statin: inactive; PGC1a acetyl inh: inactive; SIRT5 inh: 18; DENV2 CPE: inactive; S100A4 MyoIIA: inactive

What do the screens show for `O=C(Nc1ccccc1)N[C@H](Cc1ccccc1)Cn1cc(CN2C(=O)COC[C@H]2c2ccccc2)nn1`?
PGC1a acetyl inh: inactive; SIRT5 inh: inactive; DENV2 CPE: 21; S100A4 MyoIIA: inactive

What do the screens show for `O=S(=O)(N[C@@H]1CC[C@@H](CCn2cc(-c3cccc(F)c3)nn2)O[C@@H]1CO)c1ccc(Cl)cc1`?
C2C12 statin: inactive; PGC1a acetyl inh: inactive; SIRT5 inh: inactive; DENV2 CPE: inactive; S100A4 MyoIIA: inactive
